Experimental data collected from several papers.
Each line is one published result; the experiments were not run side by side.
Read-out: enzyme activity
Mode: inhibitor
PDGFRA: Platelet-derived growth factor receptor alpha (PDGFRA, Homo sapiens, UniProt P16234)
PDGFRA D842V: Platelet-derived growth factor receptor alpha (PDGFRA, Homo sapiens, UniProt P16234, D842V)

COc1cc2ncnc(Nc3ccc(Oc4ccccc4)c(C)c3C)c2cc1OC
inhibition (PDGFRA; 1 µM): 6%

COc1cc2nccc(Oc3ccc(NC(=O)c4c5n(n(-c6ccc(F)cc6)c4=O)CCCC5)cc3)c2cc1OC
inhibition (PDGFRA; 0.1 µM): 30%

CNC(=O)c1cc(Oc2ccc(NC(=O)Nc3ccc(Cl)c(C(F)(F)F)c3)cc2)ccn1
inhibition (Platelet-derived growth factor receptor alpha (PDGFRA, Homo sapiens, UniProt P16234, V561D); 0.3 µM): 99%

CNC(=O)c1cc2c(Oc3ccc(NC(=O)C4(C(=O)Nc5ccc(F)cc5)CC4)cc3)ccnc2cc1OC
inhibition (PDGFRA D842V; radiometric; 1 µM): 73%

O=C(CSc1nc2nccnc2c(=O)n1CCc1ccccc1)Nc1nccs1
inhibition (PDGFRA; 10 µM): 16%

CCCS(=O)(=O)Nc1ccc(F)c(C(=O)c2c[nH]c3ncc(-c4ccc(Cl)cc4)cc23)c1F
inhibition (PDGFRA; 1 µM): < 10%

COc1cc(-c2cc(-c3ccc(N4CCNCC4)cc3)cnc2N)cc(OC)c1OC
inhibition (Platelet-derived growth factor receptor alpha (PDGFRA, Homo sapiens, UniProt P16234, T674I); 0.1 µM): 2%

COc1cc2ncnc(Nc3ccc(Oc4ccccc4)cc3C)c2cc1OC
inhibition (PDGFRA D842V; 1 µM): -1%

CC/C(=N\NC(=O)NCc1cccc(O)c1)c1ccc(O)c(C)c1O
inhibition (PDGFRA D842V; 0.1 µM): 1.1%

CNCc1ccc(-c2cc(-c3nc(-c4ccc(S(=O)(=O)C(C)C)cc4)cnc3N)on2)cc1
inhibition (PDGFRA; 0.4 µM): 0%
